pIC50: −log10 of the molar value. The source made the active and inactive calls. No cut-off for these calls is given here.
Legend:
HeLa [1] = experiment: Prodrug conversion in human HeLa cells assessed as (E)-4-((3-(3-(N-phenylsulfamoyl)phenyl)acrylamidooxy)methyl)phenylboronic acid level after 5 days by UHPLC-MS/MS analysis; format: ADME, cell-based; conditions: 120 h
Method in brief: (§1)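 MDA-MB-231 or HeLa cells were incubated with the pinacol boronate prodrug, and culture medium was sampled daily from day 1 to day 6. The prodrug, boronic acid forms and belinostat were separated, identified and quantified by HPLC coupled to an Orbitrap mass spectrometer. Results are in ng/mL as mean ± SEM of triplicate experiments.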

MCF7 [2] = experiment: Antitumor activity against human MCF7 cells implanted in ovariectomized nu/nu mouse assessed as tumor volume at 10 mg/kg, sc administered once daily for 22 days measured on day 12 during compound dosing (reference value: 869 +/- 173 mm3); format: functional
MCF7 [3] = experiment: Antitumor activity against human MCF7 cells implanted in ovariectomized nu/nu mouse assessed as tumor growth inhibition at 10 mg/kg, sc administered once daily for 22 days measured post last dose relative to control; format: functional; conditions: 528 h, read-out: TGI
MDA-MB-231 [4] = experiment: Prodrug conversion in human MDA-MB-231 cells assessed as belinostat level after 5 days by UHPLC-MS/MS analysis; format: ADME, cell-based; conditions: mda-mb-231, 120 h; method in brief: as §1
MDA-MB-231 [5] = experiment: Prodrug conversion in human MDA-MB-231 cells assessed as belinostat level after 2 days by UHPLC-MS/MS analysis; format: ADME, cell-based; conditions: mda-mb-231, 48 h; method in brief: as §1
HeLa [6] = experiment: Prodrug conversion in human HeLa cells assessed as belinostat level after 5 days by UHPLC-MS/MS analysis; format: ADME, cell-based; conditions: 120 h; method in brief: as §1
[7] = Drug uptake in tumor of ovariectomized nu/nu mouse implanted with human MCF7 cells assessed as belinostat level at 10 mg/kg, sc administered once daily for 22 days measured post last dose by HPLC-MS/MS analysis; format: ADME, organism-based, Neoplasm; conditions: in vivo, 528 h
Method in brief: (§2)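 After 22 days of 10 mg/kg/day subcutaneous dosing in MCF-7 xenograft mice, animals were sacrificed. Tumours were excised, homogenized and extracted, then analysed by HPLC–MS/MS for belinostat and the free boronic acid. Results are expressed as ng/g tissue.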

MCF7 [8] = experiment: Antitumor activity against human MCF7 cells implanted in ovariectomized nu/nu mouse assessed as tumor volume at 10 mg/kg, sc administered once daily for 22 days measured post last dose relative to control; format: functional
Histone deacetylase = experiment: Inhibition of HDAC in human cell lysates using fluoro-substrate peptide/fluoro-deacetylated peptide as substrate incubated for 20 mins measured at 1 to 2 mins interval for 30 to 60 mins by fluorescence assay; format: protein assay
MCF7 [9] = experiment: Antitumor activity against human MCF7 cells implanted in ovariectomized nu/nu mouse assessed as tumor remission at 10 mg/kg, sc administered once daily for 22 days measured at 1 day interval for 3 weeks during compound dosing; format: functional, organism-based
HeLa [10] = experiment: Prodrug conversion in human HeLa cells assessed as (E)-4-((3-(3-(N-phenylsulfamoyl)phenyl)acrylamidooxy)methyl)phenylboronic acid level after 4 days by UHPLC-MS/MS analysis; format: ADME, cell-based; conditions: 96 h; method in brief: as §1
MDA-MB-231 [11] = experiment: Prodrug conversion in human MDA-MB-231 cells assessed as belinostat level after 6 days by UHPLC-MS/MS analysis; format: ADME, cell-based; conditions: mda-mb-231, 144 h; method in brief: as §1
SK-MEL-28 = experiment: Antiproliferative activity against human SK-MEL-28 cells after 72 hrs by resazurin dye based fluorescence assay; format: functional, cell-based; conditions: SK-MEL-28, 72 h
MDA-MB-231 [12] = experiment: Prodrug conversion in human MDA-MB-231 cells assessed as (E)-4-((3-(3-(N-phenylsulfamoyl)phenyl)acrylamidooxy)methyl)phenylboronic acid level after 6 days by UHPLC-MS/MS analysis; format: ADME, cell-based; conditions: mda-mb-231, 144 h; method in brief: as §1
[13] = Drug uptake in tumor of ovariectomized nu/nu mouse implanted with human MCF7 cells assessed as (E)-4-((3-(3-(N-phenylsulfamoyl)phenyl)acrylamidooxy)methyl)phenylboronic acid level at 10 mg/kg, sc administered once daily for 22 days measured post last dose by HPLC-MS/MS analysis; format: ADME, organism-based, Neoplasm; conditions: in vivo, 528 h; method in brief: as §2
MDA-MB-231 [14] = experiment: Prodrug conversion in human MDA-MB-231 cells assessed as (E)-4-((3-(3-(N-phenylsulfamoyl)phenyl)acrylamidooxy)methyl)phenylboronic acid level after 3 days by UHPLC-MS/MS analysis; format: ADME, cell-based; conditions: mda-mb-231, 72 h; method in brief: as §1
MDA-MB-231 [15] = experiment: Prodrug conversion in human MDA-MB-231 cells assessed as (E)-4-((3-(3-(N-phenylsulfamoyl)phenyl)acrylamidooxy)methyl)phenylboronic acid level after 5 days by UHPLC-MS/MS analysis; format: ADME, cell-based; conditions: mda-mb-231, 120 h; method in brief: as §1
MDA-MB-231 [16] = experiment: Prodrug conversion in human MDA-MB-231 cells assessed as belinostat level after 4 days by UHPLC-MS/MS analysis; format: ADME, cell-based; conditions: mda-mb-231, 96 h; method in brief: as §1
MCF7 [17] = experiment: Antitumor activity against human MCF7 cells implanted in ovariectomized nu/nu mouse assessed as tumor volume at 10 mg/kg, sc administered once daily for 22 days measured post last dose (reference value: 869 +/- 173 mm3); format: functional
NCI-H460 = experiment: Antiproliferative activity against human NCI-H460 cells after 72 hrs by resazurin dye based fluorescence assay; format: functional, cell-based; conditions: NCI-H460, 72 h
HeLa [18] = experiment: Prodrug conversion in human HeLa cells assessed as belinostat level after 2 days by UHPLC-MS/MS analysis; format: ADME, cell-based; conditions: 48 h; method in brief: as §1
MDA-MB-231 [19] = experiment: Prodrug conversion in human MDA-MB-231 cells assessed as (E)-4-((3-(3-(N-phenylsulfamoyl)phenyl)acrylamidooxy)methyl)phenylboronic acid level after 2 days by UHPLC-MS/MS analysis; format: ADME, cell-based; conditions: mda-mb-231, 48 h; method in brief: as §1
MCF-10A = experiment: Cytotoxicity against human MCF10A cells assessed as reduction in cell proliferation at 10 uM after 72 hrs by resazurin dye based fluorescence assay
HeLa [20] = experiment: Prodrug conversion in human HeLa cells assessed as (E)-4-((3-(3-(N-phenylsulfamoyl)phenyl)acrylamidooxy)methyl)phenylboronic acid level after 3 days by UHPLC-MS/MS analysis; format: ADME, cell-based; conditions: 72 h; method in brief: as §1
HeLa [21] = experiment: Prodrug conversion in human HeLa cells assessed as belinostat level after 4 days by UHPLC-MS/MS analysis; format: ADME, cell-based; conditions: 96 h; method in brief: as §1

Compound: CC1(C)OB(c2ccc(CONC(=O)/C=C/c3cccc(S(=O)(=O)Nc4ccccc4)c3)cc2)OC1(C)C
- Drug metabolism (HeLa [1]): 82.7 ng/mL
- Activity (MCF7 [2]): 153 mm3
- inhibition in vivo at 10 mg/kg (MCF7 [3]): 85.4%
- Drug metabolism (MDA-MB-231 [4]): 28.5 ng/mL
- Drug metabolism (MDA-MB-231 [5]): 27.7 ng/mL
- Drug metabolism (HeLa [6]): 3.7 ng/mL
- Drug uptake [7]: 57 ng/g
- T/C (MCF7 [8]): 14.6%
- EC50 (Histone deacetylase): 350 nM
- Activity (MCF7 [9]): Active
- Drug metabolism (HeLa [10]): 107 ng/mL
- Drug metabolism (MDA-MB-231 [11]): 27.8 ng/mL
- pIC50 (SK-MEL-28): 6.17
- Drug metabolism (MDA-MB-231 [12]): 130.9 ng/mL
- Drug uptake [13]: 51 ng/g
- Drug metabolism (MDA-MB-231 [14]): 246.9 ng/mL
- Drug metabolism (MDA-MB-231 [15]): 145.8 ng/mL
- Drug metabolism (MDA-MB-231 [16]): 19.8 ng/mL
- Activity (MCF7 [17]): 127 mm3
- pIC50 (NCI-H460): 6.37
- Drug metabolism (HeLa [18]): 6.6 ng/mL
- Drug metabolism (MDA-MB-231 [19]): 268.5 ng/mL
- Activity (MCF-10A): Non-Toxic
- Drug metabolism (HeLa [20]): 144.9 ng/mL
- Drug metabolism (HeLa [21]): 7.8 ng/mL
